Active and inactive are the calls of the source. No cut-off for these calls is given here.
Legend:
[1] = test system: Human immunodeficiency virus 1; experiment: Antiviral activity against reverse transcriptase and protease inhibitor-resistant HIV-1 isolate HI96-90 harboring reverse transcriptase M41L, E44A, V118L, M184V, L210W, T215Y and protease L10I, L63P mutant gene infected in human PBMC; format: functional, organism-based; conditions: Human immunodeficiency virus 1, isolate HI96-90
In short: (§1)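 Clinical isolate stocks were grown in PBMC and titred by 10-fold serial dilution (TCID50). PBMC (600,000 cells/ml) were infected at 100 TCID50 and cultured with 1, 4, 16, 64 or 256 μM α-HGA, in duplicate, with untreated infected controls. Medium was changed on days 5–7. Supernatant p24 was measured by sandwich ELISA against a recombinant p24 standard up to day 14, and EC50 was derived.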

[2] = test system: Human immunodeficiency virus 1; experiment: Antiviral activity against reverse transcriptase and protease inhibitor-resistant HIV-1 isolate HI95-10 harboring reverse transcriptase V179I and protease M36I, L63P mutant gene infected in human PBMC; format: functional, organism-based; conditions: Human immunodeficiency virus 1, isolate HI95-10; in short: as §1
[3] = test system: Human immunodeficiency virus 1; experiment: Antiviral activity against HIV-1 SF-2 infected in human H9 cells assessed as appearance of immature viral core morphology at 10 uM by TEM (reference value: 9%); format: functional
[4] = test system: Human immunodeficiency virus 1; experiment: Antiviral activity against HIV-1 SF-2 infected in human PBMC; format: functional, organism-based; conditions: Human immunodeficiency virus 1, SF-2
[5] = test system: Human immunodeficiency virus 1; experiment: Antiviral activity against HIV-1 SF-2 infected in human H9 cells assessed as appearance of distorted core structured viral particles by TEM assay; format: functional
[6] = test system: Human immunodeficiency virus 1; experiment: Antiviral activity against reverse transcriptase and protease inhibitor-resistant HIV-1 isolate HI93-49 harboring reverse transcriptase L74V, V106I and protease […] mutant gene infected in human PBMC; format: functional, organism-based; conditions: Human immunodeficiency virus 1, isolate HI93-49; in short: as §1
[7] = test system: Human immunodeficiency virus 1; experiment: Antiviral activity against reverse transcriptase and protease inhibitor-resistant HIV-1 isolate HI94-18 harboring reverse transcriptase M230S mutant gene infected in human PBMC; format: functional, organism-based; conditions: Human immunodeficiency virus 1, isolate HI94-18; in short: as §1
Human alphaherpesvirus 2 = experiment: Antiviral activity against Herpes simplex virus type 2 infected in HEL cells; format: functional, organism-based; conditions: Human alphaherpesvirus 2, HEL
In short: (§2)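 Cell cultures grown to confluence in microtiter wells, inoculated with 100 TCID50 of virus; after 1 h adsorption, residual virus removed, then incubated with fivefold dilutions of test compound. Viral cytopathicity scored once complete in untreated infected control cultures.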

Human respirovirus 3 = experiment: Antiviral activity against Parainfluenza virus 3 infected in african green monkey Vero cells; format: functional, organism-based; conditions: Human respirovirus 3, Vero; in short: as §2
H9 = experiment: Cytotoxic activity against human H9 cells at 1000 uM after 14 days by trypan blue assay; format: cell-based; conditions: h9, 336 h
In short: (§3)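 PBMC (600,000 cells/ml) or cell lines (200,000 cells/ml) cultured 14 days with 25, 100, 250, 500 or 1,000 μM compound; viable and dead cells counted in a counting chamber after 0.4% trypan blue staining.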

[8] = test system: Human immunodeficiency virus 1; experiment: Antiviral activity against HIV-1 SF-2 infected in human H9 cells assessed as appearance of two separate core structured viral particles at 10 uM by TEM assay (reference value: 0%); format: functional
[9] = Cytotoxic activity against human Molt4/C8 cells at 1000 uM after 14 days by trypan blue assay; format: cell-based; conditions: molt-4, 336 h; in short: as §3
[10] = test system: Human immunodeficiency virus 1; experiment: Antiviral activity against HIV-1 infected in human HeLa cells assessed as inhibition of viral p24 tubular assembly at 100 uM by TEM assay; format: functional, organism-based
In short: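 HeLa-tat cells (10⁵) seeded 1 day before, transfected (FuGENE6) with pC37M plasmid expressing p17-p24 fusion, 100 μM compound in culture medium. At 48–72 h posttransfection fixed in fresh 2.5% glutaraldehyde and intracellular tubular structures examined by TEM.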

[11] = test system: Human immunodeficiency virus 1; experiment: Antiviral activity against HIV-1 pNL4-3 infected in human PBMC; format: functional, organism-based; conditions: Human immunodeficiency virus 1, pNL4-3
[12] = test system: Human immunodeficiency virus 1; experiment: Antiviral activity against HIV-1 3B infected in human PBMC; format: functional, organism-based; conditions: Human immunodeficiency virus 1, 3B
[13] = test system: Human immunodeficiency virus 1; experiment: Antiviral activity against reverse transcriptase and protease inhibitor-resistant HIV-1 isolate HI99-58 harboring reverse transcriptase D67N, K70R, A98S, Y181C, K219Q and protease M36I, L63P, I93L mutant gene infected in human PBMC; format: functional, organism-based; conditions: Human immunodeficiency virus 1, isolate HI99-58; in short: as §1
[14] = test system: Human immunodeficiency virus 1; experiment: Antiviral activity against HIV-1 SF-2 infected in human H9 cells assessed as appearance of parallel slice of dense core viral particles at 10 uM by TEM assay (reference value: 41%); format: functional
L1210 = experiment: Cytotoxic activity against mouse L1210 cells at 1000 uM after 14 days by trypan blue assay; format: cell-based; conditions: l1210, 336 h; in short: as §3
[15] = test system: Human immunodeficiency virus 1; experiment: Antiviral activity against HIV-1 SF-2 infected in human H9 cells assessed as appearance of tubular core viral particles at 10 uM by TEM assay (reference value: 6%); format: functional
Vaccinia virus = experiment: Antiviral activity against Vaccinia virus infected in HEL cells; format: functional, organism-based; conditions: Orthopoxvirus vaccinia
[16] = test system: Human immunodeficiency virus 1; experiment: Antiviral activity against reverse transcriptase and protease inhibitor-resistant HIV-1 isolate HI98-100 harboring reverse transcriptase M41L, A98G, M184V, L210W, T215Y and protease L10F,K20R, M36I, M46I, L63P, V82A mutant gene infected in human PBMC; format: functional, organism-based; conditions: Human immunodeficiency virus 1, isolate HI98-100; in short: as §1
[17] = test system: Human immunodeficiency virus 1; experiment: Antiviral activity against reverse transcriptase and protease inhibitor-resistant HIV-1 isolate HI98-80 harboring reverse transcriptase M41L, D67N, M184V, T215F, K219Q and protease M36I mutant gene infected in human PBMC; format: functional, organism-based; conditions: Human immunodeficiency virus 1, isolate HI98-80; in short: as §1
[18] = test system: Human immunodeficiency virus 1; experiment: Antiviral activity against HIV-1 SF-2 infected in human H9 cells assessed as appearance of partially empty core viral particles at 10 uM by TEM assay (reference value: 13%); format: functional
[19] = test system: Human immunodeficiency virus 1; experiment: Antiviral activity against reverse transcriptase and protease inhibitor-resistant HIV-1 isolate HI98-96 harboring reverse transcriptase D67N, T69N, K70R, A98G, M184V, T215F, K219Q and protease L63P, G73T, D60E, L90M mutant gene infected in human PBMC; format: functional, organism-based; conditions: Human immunodeficiency virus 1, isolate HI98-96; in short: as §1
[20] = test system: Human immunodeficiency virus 1; experiment: Antiviral activity against reverse transcriptase and protease inhibitor-resistant HIV-1 isolate HI97-59 harboring reverse transcriptase M184V, L210W, T215Y and protease L10I, L63T mutant gene infected in human PBMC; format: functional, organism-based; conditions: Human immunodeficiency virus 1, isolate HI97-59; in short: as §1
[21] = test system: Human immunodeficiency virus 1; experiment: Antiviral activity against HIV-1 assessed as inhibition of viral p24 tubular protein assembly at 50 uM by TEM assay; format: functional, organism-based
PBMC [22] = experiment: Cytotoxic activity against human PBMC at 1000 uM after 14 days by trypan blue assay; format: cell-based; conditions: 336 h; in short: as §3
CCRF-CEM = experiment: Cytotoxic activity against human CEM cells at 1000 uM after 14 days by trypan blue assay; format: cell-based; conditions: 336 h; in short: as §3
FM3A = experiment: Cytotoxic activity against mouse FM3A cells at 1000 uM after 14 days by trypan blue assay; format: cell-based; conditions: 336 h; in short: as §3
[23] = test system: Vesicular stomatitis virus; experiment: Antiviral activity against Vesicular stomatitis virus infected in human HeLa cells; format: functional, organism-based
[24] = test system: Human immunodeficiency virus 1; experiment: Antiviral activity against HIV-1 SF-2 infected in human H9 cells assessed as appearance of empty core viral particles at 10 uM by TEM assay (reference value: 0%); format: functional
[25] = test system: Human immunodeficiency virus 1; experiment: Antiviral activity against reverse transcriptase and protease inhibitor-resistant HIV-1 isolate HI96-88 harboring reverse transcriptase M41L, E44A, D67N, T69D, L210W, T215Y and protease L63P mutant gene infected in human PBMC; format: functional, organism-based; conditions: Human immunodeficiency virus 1, isolate HI96-88; in short: as §1
[26] = test system: Human immunodeficiency virus 1; experiment: Antiviral activity against reverse transcriptase and protease inhibitor-resistant HIV-1 isolate HI90-317 harboring reverse transcriptase M41L, T215Y and protease M36I, […], A71T, I93L mutant gene infected in human PBMC; format: functional, organism-based; conditions: Human immunodeficiency virus 1, isolate HI90-317; in short: as §1
[27] = test system: Human immunodeficiency virus 1; experiment: Antiviral activity against HIV-1 assessed as inhibition of viral p24 tubular protein assembly at 100 uM by TEM assay; format: functional, organism-based
[28] = test system: Human immunodeficiency virus 1; experiment: Antiviral activity against reverse transcriptase and protease inhibitor-resistant HIV-1 isolate HI90-79 harboring reverse transcriptase M230V and protease M36I, […], A71T, I93L mutant gene infected in human PBMC; format: functional, organism-based; conditions: Human immunodeficiency virus 1, isolate HI90-79; in short: as §1
[29] = test system: Human immunodeficiency virus 1; experiment: Antiviral activity against reverse transcriptase and protease inhibitor-resistant HIV-1 isolate HI98-82 harboring reverse transcriptase M184V and protease L10I, I47M, L63P, I93L mutant gene infected in human PBMC; format: functional, organism-based; conditions: Human immunodeficiency virus 1, isolate HI98-82; in short: as §1
[30] = test system: Human immunodeficiency virus 1; experiment: Antiviral activity against HIV-1 assessed as inhibition of viral p24 tubular protein assembly by spectrophotometry; format: functional, organism-based
[31] = test system: Human immunodeficiency virus 1; experiment: Antiviral activity against HIV-1 SF-2 infected in human H9 cells assessed as appearance of tangential slice of dense core viral particles at 10 uM by TEM assay (reference value: 29%); format: functional
HeLa = experiment: Cytotoxic activity against human HeLa cells at 1000 uM after 14 days by trypan blue assay; format: cell-based; conditions: 336 h; in short: as §3
PBMC [32] = experiment: Effect on PHA-induced human PBMC cell proliferation up to 400 uM by beta scintillation counting; format: functional, cell-based
In short: (§4)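 PBMC (600,000 cells/ml) cultured 96 h in RPMI/10% FCS with PHA (2.5 μg/ml) and compound at 10–2,000 μM; [³H]thymidine (1 μCi/100,000 cells) added 8 h before end. Lysed cells harvested on nitrocellulose filters, cpm by β-scintillation counting. Untreated cells and cyclosporine (1 μg/ml) as controls.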

[33] = test system: Human immunodeficiency virus 1; experiment: Antiviral activity against reverse transcriptase and protease inhibitor-resistant HIV-1 isolate HI98-9 harboring reverse transcriptase M41L, M184V, T215Y and protease L10I, L24I, L63P, V77I, V82T/S mutant gene infected in human PBMC; format: functional, organism-based; conditions: Human immunodeficiency virus 1, isolate HI98-9; in short: as §1
PBMC [34] = experiment: Effect on PHA-induced human PBMC cell proliferation at 2000 uM by beta scintillation counting; format: functional, cell-based; in short: as §4
[35] = test system: Human immunodeficiency virus 1; experiment: Antiviral activity against reverse transcriptase and protease inhibitor-resistant HIV-1 isolate HI93-124 harboring reverse transcriptase N67D, T69D, K70R, T215F, K219Q and protease […] mutant gene infected in human PBMC; format: functional, organism-based; conditions: Human immunodeficiency virus 1, isolate HI93-124; in short: as §1
[36] = test system: Human immunodeficiency virus 1; experiment: Antiviral activity against HIV-1 SF-2 infected in human H9 cells assessed as appearance of irregular core viral particles at 10 uM by TEM assay (reference value: 1%); format: functional
[37] = test system: Human immunodeficiency virus 1; experiment: Antiviral activity against HIV-1 assessed as inhibition of viral p24 tubular protein assembly at 100 uM by spectrophotometry; format: functional, organism-based

## NC(=O)C(N)O (stereo not given)
[1]
  EC50: 8.6 µM
[2]
  EC50: 14 µM
[3]
  Activity: 8%
[4]
  EC50: 1 µM
[5]
  Activity: 62%
[6]
  EC50: 15 µM
[7]
  EC50: 16 µM
Human alphaherpesvirus 2
  EC50: 2000 µM
Human respirovirus 3
  EC50: 2000 µM
H9
  Activity: Non-toxic
[8]
  Activity: 4%
[9]
  Activity: Non-toxic
[10]
  inhibition: Active
[11]
  EC50: 1 µM
[12]
  EC50: 8 µM
[13]
  EC50: 7.6 µM
[14]
  Activity: 11%
L1210
  Activity: Non-toxic
[15]
  Activity: 6%
Vaccinia virus
  EC50: 2000 µM
[16]
  EC50: 16 µM
[17]
  EC50: 5.5 µM
[18]
  Activity: 33%
[19]
  EC50: 4.6 µM
[20]
  EC50: 4.2 µM
[21]
  inhibition: Active
PBMC [22]
  Activity: Non-toxic
CCRF-CEM
  Activity: Non-toxic
FM3A
  Activity: Non-toxic
[23]
  EC50: 2000 µM
[24]
  Activity: 9%
[25]
  EC50: 24 µM
[26]
  EC50: 20 µM
[27]
  inhibition: Active
[28]
  EC50: 24 µM
[29]
  EC50: 33 µM
[30]
  inhibition: Active
[31]
  Activity: 19%
HeLa
  Activity: Non-toxic
PBMC [32]
  Activity: inactive
[33]
  EC50: 34 µM
PBMC [34]
  Activity: inactive
[35]
  EC50: 33 µM
[36]
  Activity: 10%
[37]
  inhibition: Active

Reference: ChEMBL document CHEMBL1629554, “Activity of the small modified amino acid alpha-hydroxy glycineamide on in vitro and in vivo human immunodeficiency virus type 1 capsid assembly and infectivity” (Antimicrob Agents Chemother, 2008)
